Results reported in ChEMBL document CHEMBL1144846, “Herkinorin analogues with differential beta-arrestin-2 interactions” (J Med Chem, 2008).
The source made the active and inactive calls. The rule behind the calls is not given here.

Tests used:
Homo sapiens [1] = species: Homo sapiens; test: Selectivity for human recombinant kappa opioid receptor over human recombinant delta opioid receptor
Homo sapiens [2] = species: Homo sapiens; test: Selectivity for human recombinant kappa opioid receptor over human recombinant mu opioid receptor
[3] = target: T1, Kappa-type opioid receptor (Homo sapiens, UniProt P41145); test: Displacement of [125I]IOXY from human recombinant kappa opioid receptor expressed in CHO cells; assay type: cell-based
T1 sequence (P41145 whole entry): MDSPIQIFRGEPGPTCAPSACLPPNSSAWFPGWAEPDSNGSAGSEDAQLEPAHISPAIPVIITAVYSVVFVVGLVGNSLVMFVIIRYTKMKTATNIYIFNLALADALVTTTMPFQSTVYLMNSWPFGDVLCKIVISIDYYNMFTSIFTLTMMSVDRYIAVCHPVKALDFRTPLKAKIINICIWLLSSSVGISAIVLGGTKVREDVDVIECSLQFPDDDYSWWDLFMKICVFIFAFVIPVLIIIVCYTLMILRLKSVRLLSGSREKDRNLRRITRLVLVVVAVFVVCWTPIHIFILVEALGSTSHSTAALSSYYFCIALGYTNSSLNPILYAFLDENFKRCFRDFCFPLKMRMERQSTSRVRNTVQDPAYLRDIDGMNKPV

[4] = target: Delta-type opioid receptor (Homo sapiens, UniProt P41143); test: Displacement of [125I]IOXY from human recombinant delta opioid receptor expressed in CHO cells; assay type: cell-based
Chain of Delta-type opioid receptor (P41143 whole entry): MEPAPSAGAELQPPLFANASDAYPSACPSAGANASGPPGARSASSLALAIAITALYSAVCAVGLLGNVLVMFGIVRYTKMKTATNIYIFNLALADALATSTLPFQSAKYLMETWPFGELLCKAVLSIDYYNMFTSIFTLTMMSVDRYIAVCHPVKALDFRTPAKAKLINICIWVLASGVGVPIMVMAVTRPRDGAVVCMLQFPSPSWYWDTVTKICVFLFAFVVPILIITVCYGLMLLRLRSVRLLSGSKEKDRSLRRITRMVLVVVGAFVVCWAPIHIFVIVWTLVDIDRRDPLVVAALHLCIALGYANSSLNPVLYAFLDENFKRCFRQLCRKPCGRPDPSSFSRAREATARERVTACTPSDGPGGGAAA

Mu-type opioid receptor [5] = target: T2, Mu-type opioid receptor (Homo sapiens, UniProt P35372); test: Displacement of [125I]IOXY from human recombinant mu opioid receptor expressed in CHO cells; assay type: cell-based
T2 sequence (P35372 whole entry): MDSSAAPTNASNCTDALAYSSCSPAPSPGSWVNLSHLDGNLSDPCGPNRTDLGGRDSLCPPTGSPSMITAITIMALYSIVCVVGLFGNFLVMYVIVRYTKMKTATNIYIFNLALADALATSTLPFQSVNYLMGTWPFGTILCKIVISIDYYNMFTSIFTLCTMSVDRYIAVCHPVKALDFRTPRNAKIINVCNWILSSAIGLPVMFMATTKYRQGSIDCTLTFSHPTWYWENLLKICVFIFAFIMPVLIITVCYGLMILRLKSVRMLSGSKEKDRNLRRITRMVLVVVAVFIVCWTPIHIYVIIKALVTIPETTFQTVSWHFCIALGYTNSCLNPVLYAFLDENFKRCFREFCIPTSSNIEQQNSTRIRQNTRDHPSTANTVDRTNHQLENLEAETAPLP

[6] = target: T1, Kappa-type opioid receptor; test: Agonist activity at human recombinant kappa opioid receptor expressed in CHO cells by [35S]GTPgammaS binding assay relative to (-)-U50,488; assay type: functional, cell-based
Mu-type opioid receptor [7] = target: T2, Mu-type opioid receptor; test: Agonist activity at human recombinant mu opioid receptor expressed in CHO cells by [35S]GTP-gamma-S binding assay; assay type: functional, cell-based
[8] = target: T1, Kappa-type opioid receptor; test: Agonist activity at human recombinant kappa opioid receptor expressed in CHO cells by [35S]GTP-gamma-S binding assay; assay type: functional, cell-based
Mu-type opioid receptor [9] = target: T2, Mu-type opioid receptor; test: Agonist activity at human recombinant mu opioid receptor expressed in CHO cells by [35S]GTP-gamma-S binding assay relative to DAMGO; assay type: functional, cell-based
Mu-type opioid receptor [10] = target: T2, Mu-type opioid receptor; test: Agonist activity at human mu opioid receptor expressed in CHO cells assessed as increase in ERK phosphorylation after 10 mins; assay type: functional, cell-based
Method in brief: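 CHO cells stably expressing human MOR1 (~800 fmol/mg membrane protein), serum-starved 30 min at 37°C, then treated 10 min, with naloxone present where indicated. Lysates were run on SDS-PAGE and immunoblotted for total ERK1/2, then stripped and reprobed for phospho-ERK (Tyr204), with HRP chemiluminescence detection. Densitometry; at least three experiments in triplicate.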

Mu-type opioid receptor [11] = target: T2, Mu-type opioid receptor; test: Agonist activity at mu opioid receptor expressed in HEK293 cells assessed as induction of beta-arrestin-2-GFP plasma membrane translocation at 10 uM after 10 mins; assay type: functional, cell-based
Method in brief: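 HEK-293 cells stably expressing MOR (~1000 fmol/mg membrane protein), or transiently expressing MOR1, were transiently transfected with βarr2-GFP (2 μg), with or without GRK2 (1.5 μg). After 24–36 h at 37°C and 30 min serum starvation, basal images were taken. Drug was then applied at 10 μM for 10 min, with confocal imaging each minute; cells shown at 5 min. At least 3 independent experiments.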

Compound: COC(=O)[C@@H]1C[C@H](OC(=O)c2ccccc2[N+](=O)[O-])C(=O)[C@H]2[C@@]1(C)CC[C@H]1C(=O)O[C@H](c3ccoc3)C[C@]21C
- Ratio Ki (Homo sapiens [1]): > 11
- Ratio Ki (Homo sapiens [2]): 8
- Ki [3]: 900 nM
- Ki [4]: > 10000 nM
- Ki (Mu-type opioid receptor [5]): 7550 nM

Compound: COC(=O)[C@@H]1C[C@H](OC(=O)c2ccsc2)C(=O)[C@H]2[C@@]1(C)CC[C@H]1C(=O)O[C@H](c3ccoc3)C[C@]21C
- Emax [6]: 95%
- Ratio Ki (Homo sapiens [1]): 9
- EC50 (Mu-type opioid receptor [7]): 690 nM
- Ratio Ki (Homo sapiens [2]): 0.16
- EC50 [8]: 840 nM
- Ki [3]: 80 nM
- Emax (Mu-type opioid receptor [9]): 108%
- Ki [4]: 690 nM
- Ki (Mu-type opioid receptor [5]): 10 nM

Compound: COC(=O)[C@@H]1C[C@H](NC(=O)c2ccccc2)C(=O)[C@H]2[C@@]1(C)CC[C@H]1C(=O)O[C@H](c3ccoc3)C[C@]21C
- Ratio Ki (Homo sapiens [1]): 0.11
- EC50 (Mu-type opioid receptor [7]): 360 nM
- Ratio Ki (Homo sapiens [2]): 0.0004
- Ki [3]: 7430 nM
- Emax (Mu-type opioid receptor [9]): 134%
- Activity (Mu-type opioid receptor [10]): Dose-dependent effect
- Ki [4]: 810 nM
- Ki (Mu-type opioid receptor [5]): 3.1 nM
- Activity (Mu-type opioid receptor [11]): Active

Compound: COC(=O)[C@@H]1C[C@H](O)C(=O)[C@H]2[C@@]1(C)CC[C@H]1C(=O)O[C@H](c3ccoc3)C[C@]21C [SALVINORIN B]
- Ki [4]: > 10000 nM
- Ki (Mu-type opioid receptor [5]): > 10000 nM

Compound: COC(=O)[C@@H]1C[C@H](OC(=O)c2cccc(OC)c2)C(=O)[C@H]2[C@@]1(C)CC[C@H]1C(=O)O[C@H](c3ccoc3)C[C@]21C
- Emax [6]: 97%
- Ratio Ki (Homo sapiens [1]): 2
- EC50 (Mu-type opioid receptor [7]): 1670 nM
- Ratio Ki (Homo sapiens [2]): 0.05
- EC50 [8]: 3590 nM
- Ki [3]: 550 nM
- Emax (Mu-type opioid receptor [9]): 72%
- Ki [4]: 1140 nM
- Ki (Mu-type opioid receptor [5]): 30 nM

Compound: COC(=O)[C@@H]1C[C@H](OC(=O)c2cccs2)C(=O)[C@H]2[C@@]1(C)CC[C@H]1C(=O)O[C@H](c3ccoc3)C[C@]21C
- Ratio Ki (Homo sapiens [1]): 5
- EC50 (Mu-type opioid receptor [7]): 1150 nM
- Ratio Ki (Homo sapiens [2]): 0.04
- Emax (Mu-type opioid receptor [9]): 95%

Compound: COC(=O)[C@@H]1C[C@H](OC(=O)c2ccccc2Br)C(=O)[C@H]2[C@@]1(C)CC[C@H]1C(=O)O[C@H](c3ccoc3)C[C@]21C
- Ratio Ki (Homo sapiens [1]): > 100
- Ratio Ki (Homo sapiens [2]): 1.2

Compound: COC(=O)[C@@H]1C[C@H](NC(C)=O)C(=O)[C@H]2[C@@]1(C)CC[C@H]1C(=O)O[C@H](c3ccoc3)C[C@]21C
- Emax [6]: 108%
- Ratio Ki (Homo sapiens [1]): > 330
- Ratio Ki (Homo sapiens [2]): 13
- EC50 [8]: 120 nM
- Ki [3]: 30 nM
- Ki [4]: > 10000 nM
- Ki (Mu-type opioid receptor [5]): 4180 nM

Compound: COC(=O)[C@@H]1C[C@H](OC(=O)c2cc3ccccc3o2)C(=O)[C@H]2[C@@]1(C)CC[C@H]1C(=O)O[C@H](c3ccoc3)C[C@]21C
- Emax [6]: 109%
- Ratio Ki (Homo sapiens [1]): 8
- EC50 (Mu-type opioid receptor [7]): 1680 nM
- Ratio Ki (Homo sapiens [2]): 0.14
- EC50 [8]: 1120 nM
- Ki [3]: 70 nM
- Emax (Mu-type opioid receptor [9]): 104%
- Ki [4]: 580 nM
- Ki (Mu-type opioid receptor [5]): 10 nM

Compound: COC(=O)[C@@H]1C[C@H](OC(=O)c2ccc3ccccc3c2)C(=O)[C@H]2[C@@]1(C)CC[C@H]1C(=O)O[C@H](c3ccoc3)C[C@]21C
- Ratio Ki (Homo sapiens [1]): > 2
- Ratio Ki (Homo sapiens [2]): 0.03
- Ki [3]: 5490 nM
- Ki [4]: > 10000 nM
- Ki (Mu-type opioid receptor [5]): 180 nM

Compound: COC(=O)[C@@H]1C[C@H](OC(=O)c2cccc3ccccc23)C(=O)[C@H]2[C@@]1(C)CC[C@H]1C(=O)O[C@H](c3ccoc3)C[C@]21C
- Ratio Ki (Homo sapiens [1]): > 24
- Ratio Ki (Homo sapiens [2]): > 24
- Ki [3]: 410 nM
- Ki [4]: > 10000 nM
- Ki (Mu-type opioid receptor [5]): > 10000 nM

Compound: COC(=O)[C@@H]1C[C@H](NS(C)(=O)=O)C(=O)[C@H]2[C@@]1(C)CC[C@H]1C(=O)O[C@H](c3ccoc3)C[C@]21C
- Ratio Ki (Homo sapiens [1]): > 38
- Ratio Ki (Homo sapiens [2]): > 38
- Ki [3]: 260 nM
- Ki [4]: > 10000 nM
- Ki (Mu-type opioid receptor [5]): > 10000 nM

Compound: COC(=O)[C@@H]1C[C@H](OC(=O)c2cccc([N+](=O)[O-])c2)C(=O)[C@H]2[C@@]1(C)CC[C@H]1C(=O)O[C@H](c3ccoc3)C[C@]21C
- Ratio Ki (Homo sapiens [1]): > 12
- Ratio Ki (Homo sapiens [2]): > 12
- Ki [3]: 800 nM
- Ki [4]: > 10000 nM
- Ki (Mu-type opioid receptor [5]): > 10000 nM

Compound: COC(=O)[C@@H]1C[C@H](NS(=O)(=O)c2ccccc2)C(=O)[C@H]2[C@@]1(C)CC[C@H]1C(=O)O[C@H](c3ccoc3)C[C@]21C
- Ratio Ki (Homo sapiens [1]): > 7
- Ratio Ki (Homo sapiens [2]): > 7
- Ki [3]: 1400 nM
- Ki [4]: > 10000 nM
- Ki (Mu-type opioid receptor [5]): > 10000 nM

Compound: COC(=O)[C@@H]1C[C@H](OC(=O)c2ccc(Br)cc2)C(=O)[C@H]2[C@@]1(C)CC[C@H]1C(=O)O[C@H](c3ccoc3)C[C@]21C
- Ratio Ki (Homo sapiens [1]): 2
- EC50 (Mu-type opioid receptor [7]): 4890 nM
- Ratio Ki (Homo sapiens [2]): 0.01
- Emax (Mu-type opioid receptor [9]): 108%
- Activity (Mu-type opioid receptor [10]): Dose-dependent effect

Compound: COC(=O)[C@@H]1C[C@H](OC(=O)c2ccccc2OC)C(=O)[C@H]2[C@@]1(C)CC[C@H]1C(=O)O[C@H](c3ccoc3)C[C@]21C
- Ratio Ki (Homo sapiens [1]): > 43
- Ratio Ki (Homo sapiens [2]): 7
- Ki [3]: 230 nM
- Ki [4]: > 10000 nM
- Ki (Mu-type opioid receptor [5]): 1640 nM

Compound: COC(=O)[C@@H]1C[C@H](OC(=O)C2CCCCC2)C(=O)[C@H]2[C@@]1(C)CC[C@H]1C(=O)O[C@H](c3ccoc3)C[C@]21C
- Ratio Ki (Homo sapiens [1]): > 5
- Ratio Ki (Homo sapiens [2]): 0.5
- Ki [3]: 2010 nM
- Ki [4]: > 10000 nM
- Ki (Mu-type opioid receptor [5]): 1030 nM

Compound: COC(=O)[C@@H]1C[C@H](OC(=O)c2cccc(Br)c2)C(=O)[C@H]2[C@@]1(C)CC[C@H]1C(=O)O[C@H](c3ccoc3)C[C@]21C
- Ratio Ki (Homo sapiens [1]): > 100
- Ratio Ki (Homo sapiens [2]): 1.6

Compound: COC(=O)[C@@H]1C[C@H](OC(=O)c2ccc(OC)cc2)C(=O)[C@H]2[C@@]1(C)CC[C@H]1C(=O)O[C@H](c3ccoc3)C[C@]21C
- Emax [6]: 106%
- Ratio Ki (Homo sapiens [1]): 3
- EC50 (Mu-type opioid receptor [7]): 830 nM
- Ratio Ki (Homo sapiens [2]): 0.12
- EC50 [8]: 2610 nM
- Ki [3]: 540 nM
- Emax (Mu-type opioid receptor [9]): 94%
- Activity (Mu-type opioid receptor [10]): Dose-dependent effect
- Ki [4]: 1860 nM
- Ki (Mu-type opioid receptor [5]): 70 nM

Compound: COC(=O)[C@@H]1C[C@H](OC(=O)c2ccccc2)C(=O)[C@H]2[C@@]1(C)CC[C@H]1C(=O)O[C@H](c3ccoc3)C[C@]21C
- Ratio Ki (Homo sapiens [1]): 12
- Ratio Ki (Homo sapiens [2]): 0.13

Compound: COC(=O)[C@@H]1C[C@H](OC(=O)c2ccc([N+](=O)[O-])cc2)C(=O)[C@H]2[C@@]1(C)CC[C@H]1C(=O)O[C@H](c3ccoc3)C[C@]21C
- Ratio Ki (Homo sapiens [1]): 0.45
- EC50 (Mu-type opioid receptor [7]): 1370 nM
- Ratio Ki (Homo sapiens [2]): 13
- Ki [3]: 570 nM
- Emax (Mu-type opioid receptor [9]): 46%
- Activity (Mu-type opioid receptor [10]): Dose-dependent effect
- Ki [4]: > 10000 nM
- Ki (Mu-type opioid receptor [5]): 260 nM

Compound: COC(=O)[C@@H]1C[C@H](SC(=O)c2ccccc2)C(=O)[C@H]2[C@@]1(C)CC[C@H]1C(=O)O[C@H](c3ccoc3)C[C@]21C
- Ratio Ki (Homo sapiens [1]): 1.4
- Ratio Ki (Homo sapiens [2]): 0.21
- Ki [3]: 1410 nM
- Ki [4]: 1930 nM
- Ki (Mu-type opioid receptor [5]): 290 nM
